Columns and labels:
HCT-116 [1] = assay: Antitumor activity against human HCT-116 cells xenografted in nude mouse assessed as inhibition of [3H]FLT uptake at 25 mg/kg, po administered once a day for 2 day and measured after 2 hrs post [3H]FLT administration by scintillation counter analysis relative to control; format: functional; conditions: HCT-116, 48 h
How it was run: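 HCT116 xenograft mice (tumors 300–350 mm3, n = 5 per group) received oral vehicle or compound, with harvests on days 2, 3 and 6. Isoflurane-anesthetized mice were given [3H]FLT (15 nCi/g, i.p.) 2 h before killing. Tumor and liver were weighed, solubilized and scintillation-counted. SUV = C/(ID/W), and uptake is reported as the tumor-to-liver SUV ratio.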

MIA PaCa-2 = assay: Antiproliferative activity against human MIA PaCa-2 cells assessed as inhibition of cell proliferation incubated for 3 days by CellTiter-Glo Luminescent Cell Viability Assay; format: functional, cell-based; conditions: MIA PaCa-2, 72 h
How it was run: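 Cancer cell lines seeded in 384-well plates on day 1; compound added on day 2 and incubated 3 days. On day 5 media aspirated and viable cells quantified by ATP content using CellTiter-Glo luminescence; dose-dependent proliferation effects determined.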

[2] = Inhibition of NF-kappaB signaling in HEK293T cells preincubated with compound for 0.5 hrs followed by TNFalpha stimulation and measured after 7 hrs by Steady-Glo luciferase assay; format: cell-based; conditions: Homo sapiens, HEK-293T
[3] = Antiproliferative activity against human PL45 cells assessed as inhibition of cell proliferation incubated for 3 days by CellTiter-Glo Luminescent Cell Viability Assay; format: functional, cell-based; conditions: PL45, 72 h
How it was run: (§1)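 Cells of each line were plated in 384-well plates on day 1 and exposed to compound from day 2 for 3 days. On day 5 all medium was aspirated. Viable cell number was read by CellTiter-Glo luminescence, which quantifies cellular ATP.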

BT-20 = assay: Antiproliferative activity against human BT-20 cells assessed as inhibition of cell proliferation incubated for 3 days by CellTiter-Glo Luminescent Cell Viability Assay; format: functional, cell-based; conditions: BT-20, 72 h
How it was run: (§2)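 Cancer cell lines seeded in 384-well plates on day 1; compound added on day 2 and left for 3 days. On day 5 all medium was aspirated, and viable cells were quantified by CellTiter-Glo luminescence, which measures cellular ATP. Dose-dependent effects on proliferation were determined.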

M24met [4] = assay: Antitumor activity against human M24met cells xenografted in nude mouse assessed as tumor growth inhibition at 25 mg/kg, po administered once daily for 9 to 18 days relative to control; format: functional; conditions: time 9-18 day, read-out: TGI
SK-BR-3 = assay: Antiproliferative activity against human SK-BR-3 cells assessed as inhibition of cell proliferation incubated for 3 days by CellTiter-Glo Luminescent Cell Viability Assay; format: functional, cell-based; conditions: SK-BR-3, 72 h; how it was run: as §1
NCI-H1650 = assay: Inhibition of anchorage independent cell growth in human NCI-H1650 cells incubated for 6 days by Alamar blue reagent based fluorescence plate reader analysis; format: functional; conditions: NCI-H1650, 144 h
[5] = biological target: Serine/threonine-protein kinase Chk2 (Homo sapiens, UniProt O96017); assay: Inhibition of human CHK2 in presence of ATP relative to control; conditions: concentration not given here
Sequence of Serine/threonine-protein kinase Chk2 (O96017 whole entry): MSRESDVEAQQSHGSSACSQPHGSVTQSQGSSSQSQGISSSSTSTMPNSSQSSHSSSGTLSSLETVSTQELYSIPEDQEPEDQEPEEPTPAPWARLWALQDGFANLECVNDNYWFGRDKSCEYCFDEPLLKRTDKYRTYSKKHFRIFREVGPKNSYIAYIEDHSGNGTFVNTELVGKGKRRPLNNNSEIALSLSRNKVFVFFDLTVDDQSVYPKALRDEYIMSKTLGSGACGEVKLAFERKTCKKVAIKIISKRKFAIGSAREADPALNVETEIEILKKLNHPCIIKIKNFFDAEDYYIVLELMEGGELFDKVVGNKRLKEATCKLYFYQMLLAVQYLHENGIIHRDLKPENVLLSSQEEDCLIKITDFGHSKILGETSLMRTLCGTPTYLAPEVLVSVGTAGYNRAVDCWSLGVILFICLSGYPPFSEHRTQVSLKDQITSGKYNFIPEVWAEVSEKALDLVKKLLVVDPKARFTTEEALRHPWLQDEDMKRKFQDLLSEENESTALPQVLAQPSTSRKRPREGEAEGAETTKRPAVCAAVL

M24met [6] = assay: Antitumor activity against human M24met cells xenografted in nude mouse assessed as tumor growth inhibition at 7.5 mg/kg, po administered once daily for 9 to 18 days relative to control; format: functional; conditions: time 9-18 day, read-out: TGI
HCT-116 [7] = assay: Antitumor activity against human HCT-116 cells xenografted in nude mouse assessed as tumor growth inhibition at 0.12 mg/kg administered via pump for 9 days relative to control; format: functional; conditions: HCT-116, 216 h, time 9 day, read-out: TGI
[8] = biological target: Protein kinase C gamma type (Homo sapiens, UniProt P05129); assay: Inhibition of human PKCgamma in presence of ATP
HCT-116 [9] = assay: Antitumor activity against human HCT-116 cells xenografted in nude mouse assessed as tumor growth inhibition at 7.5 mg/kg, po administered twice daily for 9 to 18 days relative to control; format: functional; conditions: time 9-18 day, read-out: TGI
[10] = Drug concentration in nude mouse plasma xenografted with human HCT-116 cells at 1.1 mg/kg administered via pump for 9 days by LC-MS/MS analysis; format: ADME, organism-based; conditions: time 9 day
[11] = In vivo inhibition of PAK4 in nude mouse xenografted with human HCT-116 cells assessed as reduction in phosphorylated GEF-H1 level at 1.1 to 3.3 mg/kg, sc administered for 6 days by ELISA relative to control; format: functional; set-up: scale not given: the % may be the effect or the level left; conditions: dose 1.1-3.3 mg/kg, time 6 day
BT-474 = assay: Antiproliferative activity against human BT-474 cells assessed as inhibition of cell proliferation incubated for 3 days by CellTiter-Glo Luminescent Cell Viability Assay; format: functional, cell-based; conditions: BT-474, 72 h; how it was run: as §2
RKO = assay: Antiproliferative activity against human RKO cells assessed as inhibition of cell proliferation incubated for 3 days by CellTiter-Glo Luminescent Cell Viability Assay; format: functional, cell-based; conditions: 72 h; how it was run: as §1
HCC70 = assay: Antiproliferative activity against human HCC70 cells assessed as inhibition of cell proliferation incubated for 3 days by CellTiter-Glo Luminescent Cell Viability Assay; format: functional, cell-based; conditions: HCC70, 72 h; how it was run: as §2
NCI-H1770 = assay: Inhibition of anchorage independent cell growth in human NCI-H1770 cells incubated for 6 days by Alamar blue reagent based fluorescence plate reader analysis; format: functional; conditions: NCI-H1770, 144 h
Capan-2 = assay: Antiproliferative activity against human Capan-2 cells assessed as inhibition of cell proliferation incubated for 3 days by CellTiter-Glo Luminescent Cell Viability Assay; format: functional, cell-based; conditions: Capan-2, 72 h; how it was run: as §2
[12] = biological target: Ribosomal protein S6 kinase alpha-2 (Homo sapiens, UniProt Q15349); assay: Inhibition of human RSK3 in presence of ATP relative to control; conditions: concentration not given here
Sequence of Ribosomal protein S6 kinase alpha-2 (Q15349 whole entry): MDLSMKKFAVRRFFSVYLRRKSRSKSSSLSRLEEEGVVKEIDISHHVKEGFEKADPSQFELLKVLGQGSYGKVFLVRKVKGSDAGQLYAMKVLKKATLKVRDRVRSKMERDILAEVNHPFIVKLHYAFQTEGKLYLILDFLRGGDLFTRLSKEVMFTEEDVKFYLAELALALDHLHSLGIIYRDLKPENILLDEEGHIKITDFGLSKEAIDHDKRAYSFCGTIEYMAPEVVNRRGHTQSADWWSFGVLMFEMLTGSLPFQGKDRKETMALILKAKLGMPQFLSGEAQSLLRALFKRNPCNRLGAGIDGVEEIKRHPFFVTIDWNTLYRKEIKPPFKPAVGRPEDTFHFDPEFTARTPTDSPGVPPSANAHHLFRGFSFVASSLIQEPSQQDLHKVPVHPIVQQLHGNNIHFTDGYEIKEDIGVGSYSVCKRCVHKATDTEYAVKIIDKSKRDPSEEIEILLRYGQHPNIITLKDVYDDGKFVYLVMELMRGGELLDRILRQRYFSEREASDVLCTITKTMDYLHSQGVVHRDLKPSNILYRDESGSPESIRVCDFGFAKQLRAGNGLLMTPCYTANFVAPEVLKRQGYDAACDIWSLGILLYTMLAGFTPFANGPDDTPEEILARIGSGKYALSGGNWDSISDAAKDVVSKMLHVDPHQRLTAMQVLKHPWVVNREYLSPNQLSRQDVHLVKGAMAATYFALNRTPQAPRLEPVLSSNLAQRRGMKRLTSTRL

[13] = biological target: RAC-gamma serine/threonine-protein kinase (Homo sapiens, UniProt Q9Y243); assay: Inhibition of human AKT3 assessed as inhibition constant in presence of ATP
Sequence of RAC-gamma serine/threonine-protein kinase (Q9Y243 whole entry): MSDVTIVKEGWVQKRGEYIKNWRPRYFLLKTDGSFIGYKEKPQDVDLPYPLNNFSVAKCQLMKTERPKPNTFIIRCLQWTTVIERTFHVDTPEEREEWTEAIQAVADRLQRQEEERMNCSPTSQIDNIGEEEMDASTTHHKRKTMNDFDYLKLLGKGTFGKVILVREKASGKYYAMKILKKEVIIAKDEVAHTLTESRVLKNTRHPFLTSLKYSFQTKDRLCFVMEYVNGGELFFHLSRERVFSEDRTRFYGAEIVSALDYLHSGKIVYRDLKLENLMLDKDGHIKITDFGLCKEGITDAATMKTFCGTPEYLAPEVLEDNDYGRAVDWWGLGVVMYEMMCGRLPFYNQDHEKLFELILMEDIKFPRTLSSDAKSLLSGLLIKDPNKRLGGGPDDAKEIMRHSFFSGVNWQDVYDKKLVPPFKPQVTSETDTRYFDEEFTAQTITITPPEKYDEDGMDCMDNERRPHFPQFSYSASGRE

[14] = biological target: Tyrosine-protein kinase Fyn (Homo sapiens, UniProt P06241); assay: Inhibition of human FYN assessed as inhibition constant in presence of ATP
Sequence of Tyrosine-protein kinase Fyn (P06241 whole entry): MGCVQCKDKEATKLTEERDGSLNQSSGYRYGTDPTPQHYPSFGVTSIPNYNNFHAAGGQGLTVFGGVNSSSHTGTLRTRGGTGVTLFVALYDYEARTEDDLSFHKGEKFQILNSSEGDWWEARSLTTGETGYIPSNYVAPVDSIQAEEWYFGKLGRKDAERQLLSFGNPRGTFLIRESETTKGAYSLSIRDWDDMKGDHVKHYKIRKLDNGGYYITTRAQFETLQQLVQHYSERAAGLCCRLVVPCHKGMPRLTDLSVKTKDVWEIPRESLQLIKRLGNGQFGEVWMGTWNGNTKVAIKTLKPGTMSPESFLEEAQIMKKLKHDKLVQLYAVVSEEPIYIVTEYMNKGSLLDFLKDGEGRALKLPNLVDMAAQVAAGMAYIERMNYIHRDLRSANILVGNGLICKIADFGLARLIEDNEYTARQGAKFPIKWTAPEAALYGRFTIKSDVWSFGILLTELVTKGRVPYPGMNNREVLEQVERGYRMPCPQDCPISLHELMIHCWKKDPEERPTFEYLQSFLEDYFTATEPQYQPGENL

Hs-578T = assay: Antiproliferative activity against human Hs-578T cells assessed as inhibition of cell proliferation incubated for 3 days by CellTiter-Glo Luminescent Cell Viability Assay; format: functional, cell-based; conditions: 72 h; how it was run: as §2
A549 = assay: Antitumor activity against human A549 cells xenografted in nude mouse assessed as tumor growth inhibition at 10 mg/kg, po administered once daily for 9 to 18 days relative to control; format: functional; conditions: time 9-18 day, read-out: TGI
How it was run: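 Tumor cells were implanted s.c. into the right flank of female nu/nu nude mice aged 6–8 weeks. Animals were randomized into treatment groups once tumors were established (example: day 8 postimplant, about 170 mm3, animals >22 g). Compound in 0.5% methylcellulose was given by oral gavage. Tumors were measured with calipers two to three times per week.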

[15] = biological target: Protein kinase C beta type (Homo sapiens, UniProt P05771); assay: Inhibition of human PKCbeta1 assessed as inhibition constant in presence of ATP
Sequence of Protein kinase C beta type (P05771 whole entry, the tested form may be a part): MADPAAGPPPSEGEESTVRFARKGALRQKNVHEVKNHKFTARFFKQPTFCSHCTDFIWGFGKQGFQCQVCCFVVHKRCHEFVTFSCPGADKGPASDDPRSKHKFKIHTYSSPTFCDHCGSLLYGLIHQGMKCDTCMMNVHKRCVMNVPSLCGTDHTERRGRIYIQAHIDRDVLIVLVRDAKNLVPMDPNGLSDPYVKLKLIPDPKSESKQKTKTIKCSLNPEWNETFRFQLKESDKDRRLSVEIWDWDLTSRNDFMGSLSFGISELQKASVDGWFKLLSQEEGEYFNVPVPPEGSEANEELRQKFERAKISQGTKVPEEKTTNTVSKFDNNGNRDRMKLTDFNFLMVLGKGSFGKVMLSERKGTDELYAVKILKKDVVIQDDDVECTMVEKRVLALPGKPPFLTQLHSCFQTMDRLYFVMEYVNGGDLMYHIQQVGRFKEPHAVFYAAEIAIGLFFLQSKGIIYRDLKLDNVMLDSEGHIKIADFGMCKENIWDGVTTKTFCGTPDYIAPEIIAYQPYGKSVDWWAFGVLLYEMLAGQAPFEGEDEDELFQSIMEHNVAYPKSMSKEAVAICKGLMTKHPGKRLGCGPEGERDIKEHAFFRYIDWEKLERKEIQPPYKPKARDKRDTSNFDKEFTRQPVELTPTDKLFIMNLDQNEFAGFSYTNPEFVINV

[16] = Inhibition of YFP/YFP variant coding sequence fused PAK4/cofilin (unknown origin) expressed in HEK293 cells incubated for 8 to 24 hrs by fluorescence based analysis; format: cell-based, Homo sapiens
[17] = Antiproliferative activity against human GTL16S4 acquired resistance cells assessed as inhibition of cell proliferation incubated for 3 days by CellTiter-Glo Luminescent Cell Viability Assay; format: functional, cell-based; conditions: 72 h; how it was run: as §2
[18] = Drug concentration in nude mouse plasma xenografted with human HCT-116 cells at 0.12 mg/kg administered via pump for 9 days by LC-MS/MS analysis; format: ADME, organism-based; conditions: time 9 day

IC50 (MIA PaCa-2): 17 nM
IC50 [2]: 24.2 nM
IC50 (BT-20): 81.7 nM
IC50 (SK-BR-3): 132 nM
IC50 (NCI-H1650): 5.57 nM
inhibition [5]: 103%
IC50 [8]: 59.2 nM
concentration at 216 h [10]: 5.6 ng/mL
IC50 (BT-474): 1.8 nM
IC50 (NCI-H1770): 1.84 nM
inhibition [12]: 98%
Ki [13]: 172 nM
Ki [14]: 26 nM
Ki [15]: 185 nM
IC50 [16]: 10.4 nM
concentration at 216 h [18]: 0.56 ng/mL
Compound: Cc1nc(Nc2n[nH]c3c2CN(C(=O)N[C@H](CN(C)C)c2ccccc2)C3(C)C)c2sccc2n1 [PF-03758309]
inhibition in vivo at 25 mg/kg (HCT-116 [1]): 35.3%
IC50 [3]: 53 nM
inhibition in vivo at 25 mg/kg (M24met [4]): 85%
inhibition in vivo at 7.5 mg/kg (M24met [6]): 49%
inhibition in vivo at 0.12 mg/kg (HCT-116 [7]): 16%
inhibition in vivo at 7.5 mg/kg (HCT-116 [9]): 64%
Activity [11]: 54%
IC50 (RKO): 1.8 nM
IC50 (HCC70): 0.23 nM
IC50 (Capan-2): 136 nM
IC50 (Hs-578T): 0.37 nM
inhibition in vivo at 10 mg/kg (A549): 71%
IC50 [17]: 10 µM

Source: ChEMBL document CHEMBL5678802, “Small-molecule p21-activated kinase inhibitor PF-3758309 is a potent inhibitor of oncogenic signaling and tumor growth” (Proc Natl Acad Sci U S A, 2010)
